Reference: ChEMBL document CHEMBL4041542, “Synthesis and biological characterisation of ester and amide derivatives of fusidic acid as antiplasmodial agents” (Bioorg Med Chem Lett, 2017)

Experiments:
Plasmodium falciparum [1] = experiment: Antiplasmodial activity against chloroquine-sensitive Plasmodium falciparum NF54 by LDH assay; format: functional
Summary of the method: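 In vitro test on the chloroquine-sensitive NF54 strain of P. falciparum, read out by the lactate dehydrogenase assay. Reported as IC50. Chloroquine and artesunate were included as reference drugs in all experiments.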

Plasmodium falciparum [2] = experiment: Antiplasmodial activity against chloroquine-resistant Plasmodium falciparum K1 by [3H]hypoxanthine incorporation assay; format: functional
Summary of the method: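 Multidrug-resistant K1 strain of P. falciparum tested in vitro with a modified [3H]hypoxanthine incorporation assay. IC50 determined. Chloroquine and artesunate served as reference drugs in every experiment.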

CHO = experiment: Cytotoxicity against CHO cells; format: cell-based; settings: Cricetulus griseus
[3] = Selectivity index, ratio of IC50 for CHO cells to IC50 for chloroquine-sensitive Plasmodium falciparum NF54; format: toxicity; settings: hamster, read-out: Ratio IC50
Summary of the method: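 IC50 against Chinese hamster ovary cells (cytotoxicity) was divided by IC50 against P. falciparum NF54. NF54 IC50 came from the lactate dehydrogenase assay, with chloroquine and artesunate as references.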

Plasmodium falciparum [4] = experiment: Potency index, ratio of fusidic acid IC50 to compound IC50 for chloroquine-sensitive Plasmodium falciparum NF54; format: functional
Summary of the method: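 Chloroquine-sensitive P. falciparum NF54 was tested with the lactate dehydrogenase assay, using chloroquine and artesunate as reference drugs. The index is fusidic acid's IC50 divided by the compound's IC50, both against NF54.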

Plasmodium falciparum [5] = experiment: Potency index, ratio of fusidic acid IC50 to compound IC50 for chloroquine-resistant Plasmodium falciparum K1; format: functional
[6] = Stability of the compound assessed as Plasmodium falciparum NF54 esterase-mediated fusidic acid release at 0.5 uM up to 48 hrs by LC-MS/MS analysis; format: ADME; settings: plasmodium falciparum nf54, isolated protein
Plasmodium falciparum [7] = experiment: Antiplasmodial activity against chloroquine-sensitive Plasmodium falciparum D10 infected in erythrocytes after 48 hrs by giemsa staining based assay; format: functional, cell-based; settings: D10, 48 h

Row | Structure (SMILES) | IC50 (Plasmodium falciparum [1]) [µM] | IC50 (Plasmodium falciparum [2]) [µM] | IC50 (CHO) [µM] | selectivity ratio [3] | Ratio IC50 (Plasmodium falciparum [4]) | Ratio IC50 (Plasmodium falciparum [5]) | Stability [6] | IC50 (Plasmodium falciparum [7]) [µM]
1 | CCCCCCCCCCCCCCNC(=O)/C(CCC=C(C)C)=C1\[C@@H](OC(C)=O)C[C@@]2(C)[C@H]1C[C@@H](O)[C@H]1[C@@]3(C)CC[C@@H](O)[C@@H](C)[C@@H]3CC[C@@]12C | 13.4 | 4 | > 140 | > 10 | 4 - 49 | 5 - 17 |  | 
2 | CCOC(=O)/C(CCC=C(C)C)=C1\[C@@H](OC(C)=O)C[C@@]2(C)[C@H]1C[C@@H](O)[C@H]1[C@@]3(C)CC[C@@H](O)[C@@H](C)[C@@H]3CC[C@@]12C | 3.4 | 2.2 | 65.5 | 19 | 4 - 49 | 5 - 17 | Stable | 
3 | CC(=O)O[C@H]1C[C@@]2(C)[C@@H](C[C@@H](O)[C@H]3[C@@]4(C)CC[C@@H](O)[C@@H](C)[C@@H]4CC[C@@]32C)/C1=C(\CCC=C(C)C)C(=O)Nc1ccccc1 | 1.2 | 1.4 | 89.2 | 74 | 4 - 49 | 5 - 17 | Stable | 
4 | CCCCCCCCOC(=O)/C(CCC=C(C)C)=C1\[C@@H](OC(C)=O)C[C@@]2(C)[C@H]1C[C@@H](O)[C@H]1[C@@]3(C)CC[C@@H](O)[C@@H](C)[C@@H]3CC[C@@]12C | 4.6 | 1.6 | 92.4 | 20 | 4 - 49 | 5 - 17 |  | 
5 | CC(=O)O[C@H]1C[C@@]2(C)[C@@H](C[C@@H](O)[C@H]3[C@@]4(C)CC[C@@H](O)[C@@H](C)[C@@H]4CC[C@@]32C)/C1=C(\CCC=C(C)C)C(=O)Oc1ccccc1 | 2.4 | 1.4 | 99.4 | 41 | 20 - 28 | 12 - 14 | Stable | 
6 | CCCCCCCCCCCCNC(=O)/C(CCC=C(C)C)=C1\[C@@H](OC(C)=O)C[C@@]2(C)[C@H]1C[C@@H](O)[C@H]1[C@@]3(C)CC[C@@H](O)[C@@H](C)[C@@H]3CC[C@@]12C | 1.2 | 1.5 | > 146 | > 122 | 4 - 49 | 5 - 17 |  | 
7 | CC(=O)O[C@H]1C[C@@]2(C)[C@@H](C[C@@H](O)[C@H]3[C@@]4(C)CC[C@@H](O)[C@@H](C)[C@@H]4CC[C@@]32C)/C1=C(\CCC=C(C)C)C(=O)O [FUSIDIC ACID] |  | 19 | > 194 | > 3 |  |  |  | 50
